Drawing on ChEMBL document CHEMBL2429784, “Withanolide-based steroids from the cultured soft coral Sinularia brassica” (2013), this text covers EC50 for 4 compounds.

Holding throughout (assay type): functional
Holding throughout (conditions): read-out: ED50 (the source's name)

Assay [1] concerns HT-29. Kind of assay: Cytotoxicity against human HT-29 cells by Alamar blue assay. The gist of the method:
(§1)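 Cell lines from ATCC. Growth inhibition measured by Alamar Blue read-out. ED50 reported as mean ± SEM of triplicate determinations; inactivity cutoff set at ED50 > 10 μM. 5-Fluorouracil run as positive control.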
(In general: Alamar Blue is a resazurin reagent that responds to reducing activity.)

Assay [2] relates to MOLT-4. Kind of assay: Cytotoxicity against human MOLT4 cells by Alamar blue assay. In short, it runs like this: as §1
Assay [3] deals with P388. Put plainly: Cytotoxicity against mouse P388 cells by Alamar blue assay. The gist of the method: as §1
For assay [4], the system named is K562. Kind of assay: Cytotoxicity against human K562 cells by Alamar blue assay. In short, it runs like this: as §1

The structures appear in SMILES notation.

For `C[C@H]1[C@H]2[C@H](C[C@H]3[C@@H]4CCC5=CC(=O)C=C[C@]5(C)[C@H]4CC[C@]23C)O[C@@]2(OC(=O)[C@@H](C)[C@H]2C)[C@H]1O`, the EC50 in assay [1] was determined as 7.5 µM; in assay [2], 9.9 µM.

As for `C[C@@H]1[C@H]([C@H]2OC(=O)[C@H](C)[C@H]2C)O[C@H]2C[C@H]3[C@@H]4CCC5=CC(=O)C=C[C@]5(C)[C@H]4CC[C@]3(C)[C@@H]12`, the figures for the EC50 in assay [1], in assay [2] and in assay [3] were 4.8 µM, 4.8 µM and 9.1 µM, respectively.

For `C[C@@H]1[C@H]([C@H]2OC(=O)[C@@H](C)[C@H]2C)O[C@H]2C[C@H]3[C@@H]4CCC5=CC(=O)C=C[C@]5(C)[C@H]4CC[C@]3(C)[C@@H]12`, in assay [4], the EC50 was 8.7 µM.

Consider `O=c1[nH]cc(F)c(=O)[nH]1` [FLUOROURACIL], for which the EC50 in assay [1] worked out at 7.7 µM; in assay [4], 21 µM; in assay [2] it was 7.7 µM; in assay [3], 6.2 µM.
